Source: PubChem
Compounds with a hit are over-represented: about 2.3% of the library has one in this group of screens.
TRPC6 act – mouse TRPC6 channel activators, primary screen, cell-based, HEK293, membrane potential dye | Short transient receptor potential channel 6 (Mus musculus), Q61143 | HEK293-TRPC6 membrane potential dye fluorescence; active compounds read high | B-score at 10 µM | 310,000 tested, 0.13% active;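 active = B-score of the integrated fluorescence ratio above library mean plus 3 SD, and starting fluorescence ratio within library mean plus 5 SD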;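 also: higher score means more depolarization so channel activation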
TRPC4 inh – inhibitors of mouse TRPC4 channel, primary screen, Fluo4 calcium, HEK293 TRPC4beta/mu-opioid cells. Short transient receptor potential channel 4 (Mus musculus), Q9QUQ5. DAMGO-evoked Fluo4 calcium flux; active compounds read low. B-score at 10 µM. 300,000 tested, 0.39% active;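 active = B-score over 3 SD under the library average, no early fluorescence shift, positive overall ratio signal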
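test system = HEK293 cells with stable TRPC4beta plus mu-opioid receptor expression | detection = Fluo4 Ca2+ flux fluorescence | read-out = integrated fluorescence ratio relative to baseline, converted to per-well B score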
TRPC6 inh – mouse TRPC6 channel inhibitors, primary screen, cell-based, HEK293, membrane potential dye; Short transient receptor potential channel 6 (Mus musculus), Q61143; ACh-evoked depolarization; active compounds read low; B-score at 10 µM; 310,000 tested, 1.1% active; AID 2553, 2010;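 active = B-score under library mean minus 3 SD, initial fluorescence not abnormally high, positive integrated signal ratio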;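 also: B-score derived from integrated fluorescence ratio over the kinetic read; more negative B-score means stronger inhibition of depolarization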
TRPC4 act – activators of mouse TRPC4 channel, primary screen, Fluo4 calcium, HEK293 TRPC4beta/mu-opioid cells; Short transient receptor potential channel 4 (Mus musculus), Q9QUQ5; 310,000 tested, 0.49% active; Fluo4 calcium fluorescence; active compounds read high; B-score at 10 µM;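 active = B-score above 5 SD of library B-scores, and initial fluorescence ratio not above library mean plus 5 SD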;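 also: positive B-score marks a calcium rise read as TRPC4 activation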
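Material: HEK293 stable line with TRPC4beta plus mu-opioid receptor; technique: Fluo4 calcium-sensitive dye fluorescence, kinetic, 1 Hz baseline; timing: Fluo4 dye loading 45 min at room temperature, 110 s recording; controls: assay buffer as low control, maximal DAMGO as high control; read-out: integrated baseline-normalised fluorescence ratio, converted to per-well B score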
TRPC4 PAM – positive allosteric modulators of TRPC4, primary screen, cell-based, mouse TRPC4beta, HEK293 mu-opioid, Fluo-4 calcium | Short transient receptor potential channel 4 (Mus musculus), Q9QUQ5 | DAMGO EC20, Fluo-4 Ca2+ flux; active compounds read high | B-score at 10 µM | 310,000 tested, 0.42% active;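 active = B-score of calcium response area above 5 SD of library B-scores, with initial fluorescence ratio within 5 SD of library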;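 also: B-score of integrated fluorescence ratio over time as area under calcium response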
TRPC4 spec 2 – second selectivity test of TRPC6 inhibitors: effect on mouse TRPC4; 920 tested, 42% active; AID 2776; HEK293 TRPC4/MOR, membrane potential dye fluorescence; channel activated by saturating DAMGO dose; inhibition, % at 10 µM; shares compounds with TRPC6 inh;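 active = compounds whose fluorescence signal differed from control wells by over 3 SD, either direction, in both duplicate plates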
TRPC4 spec – mouse TRPC4 modulation by TRPC6 hits, confirmation, selectivity assay for TRPC6 inhibitor project, cell-based, HEK293 TRPC4/mu-opioid, membrane potential dye; membrane potential fluorescence; activity change, negative = inhibition, % at 10 µM; 920 tested, 61% active; shares compounds with TRPC6 inh;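 active = rise or fall in signal beyond 3 SD of buffer-only wells in both replicate plates, either sign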;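 also: integrated kinetic ratio of fluorescence range over baseline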
HEK293 MPD ctr 2-1 – nonspecific membrane potential effects, parental HEK293, confirmation, counter-screen for TRPC6 inhibitor project, cell-based, second counter screen; parental HEK293 membrane potential dye fluorescence; maximal acetylcholine challenge after compound addition; 920 tested, 31% active; shares compounds with TRPC6 inh; signal change vs control, % at 10 µM;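 active = membrane potential signal moving either way by over 3 SD of the maximum-effect control, in both duplicate plates, meaning non-specific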
HEK293 MPD ctr-1 – membrane potential modulation in parental HEK293, confirmation, counter-screen for TRPC6 inhibitor project, cell-based; AID 2780, 2010; parental HEK293 membrane potential dye fluorescence; membrane potential signal change, % at 10 µM; shares compounds with TRPC6 inh; 920 tested, 60% active;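 active = membrane potential signal shifting up or down by more than 3 SD of buffer-only wells, on both duplicate plates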
HEK293 MPD ctr-2 – parental HEK293 membrane potential modulation, confirmation, counter-screen for TRPC6 modulator project, cell-based; AID 488924, 2010; shares compounds with TRPC6 inh; 2,400 tested, 51% active; membrane potential signal change, % at 10 µM; membrane potential dye fluorescence;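 active = membrane potential signal moves up or down beyond 5 SD from buffer-only wells, on both duplicate plates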
HEK293 MPD ctr 2-2 – second check of TRPC6 modulator effects in parental HEK293 cells. inhibition, % at 10 µM. membrane potential dye fluorescence; after compound, maximal acetylcholine stimulation. AID 488926. 2,400 tested, 14% active. shares compounds with TRPC6 inh;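 active = membrane potential signal drops by more than 5 SD from the mean control signal, in both duplicate plates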;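 also: plate controls were acetylcholine ECmax control wells for no effect and buffer only wells for full effect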
TRPC4 ctr mod – TRPC4 modulation by TRPC6 hit compounds, confirmation, selectivity assay for TRPC6 modulator project, cell-based, HEK293 TRPC4/mu-opioid, membrane potential dye, mouse | shares compounds with TRPC6 inh | 2,400 tested, 69% active | percent change from control (negative = decrease, positive = increase), % at 10 µM | AID 488927, 2010 | membrane potential fluorescence;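 active = membrane potential signal moved up or down beyond 5 SD of buffer control wells, in both duplicate plates, actives on both sides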;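 also: plate controls were assay buffer wells for no effect and DAMGO maximal-effect wells for full effect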
TRPC4/MOR inh 2 – second selectivity test of TRPC6 modulators against mouse TRPC4. shares compounds with TRPC6 inh. HEK293 TRPC4/mu-opioid, membrane potential dye fluorescence; stimulated with maximal-effect DAMGO. inhibition, % at 10 µM. 2,400 tested, 55% active;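 active = drop in membrane potential signal beyond 5 SD of the control wells in both duplicate plates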;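 also: TRPC4 counter screen for TRPC6 hits run under conditions tuned for TRPC6 not TRPC4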
TRPC6 block conf – mouse TRPC6 channel inhibitors, confirmation, HEK293 cells, membrane potential dye, duplicate. shares compounds with TRPC6 inh. 3,300 tested, 43% active. inhibition, % at 10 µM. ACh-evoked depolarization. AID 488960, 2010;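 active = fluorescence ratio falls more than 5 SD below the full-stimulation control mean, in both duplicate runs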;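 also: integrated fluorescence ratio of peak minus minimum over baseline after agonist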
TRPC6 act conf – mouse TRPC6 channel activators, confirmation, HEK293 cells, membrane potential dye, duplicate; AID 488961, 2010; activation, % at 10 µM; HEK293-TRPC6 membrane potential dye fluorescence, FDSS; shares compounds with TRPC6 inh; 2,800 tested, 11% active;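 active = ratio signal rise beyond 5 SD above unstimulated control wells' mean, seen in both duplicate runs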;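 also: plate controls were buffer EC0 wells for no effect and acetylcholine ECmax response for full effect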
Active calls of the source: *; i = inactive; / = no result shown.

SMILES	TRPC6 act	TRPC4 inh	TRPC6 inh	TRPC4 act	TRPC4 PAM	HEK293 MPD ctr-2	HEK293 MPD ctr 2-2	TRPC4 ctr mod	TRPC4/MOR inh 2	TRPC6 block conf	TRPC6 act conf	others
N=c1c(C(=O)NC2CCCCC2)cc2c(=O)n3ccccc3nc2n1Cc1ccco1	i	i	i	i	i	/	/	/	/	/	/
Cc1cc(=O)c2ccc(C(F)(F)F)cc2[nH]1	i	i	i	i	i	/	/	/	/	/	/
CCCCCCOc1ccc(/C(C)=N/NC2=NCCN2)cc1[N+](=O)[O-]	i	i	i	i	i	/	/	/	/	/	/
Cc1c(C)[n+](=O)c2c(n1[O-])CCCCC2	i	i	-7.7*	i	i	/	/	/	/	i	i	TRPC4 spec 2=i;TRPC4 spec=i;HEK293 MPD ctr 2-1=i;HEK293 MPD ctr-1=i
COc1ccc(OCC(O)COc2ccc(OC)cc2)cc1	i	i	-6.4*	i	i	i	i	i	i	66%*	/
Cc1cccc(-c2nsc(SCC(=O)Nc3nccs3)n2)c1	i	i	-5.7*	i	i	i	i	i	i	i	i
COc1ccc2c(c1)c(C)cc[n+]2Cc1ccccc1	i	i	-5.2*	i	i	-260%*	i	-48%*	52%*	48%*	i
S=C(NCc1ccncc1)Nc1cccc(Cl)c1	i	i	i	i	i	/	/	/	/	/	/
COc1ccc(-c2nc(CS(=O)CC(=O)NCCN3CCCCC3C)c(C)o2)cc1OC (configuration not stated)	i	i	i	i	i	/	/	/	/	/	/
CCN(CC)CCC#CC(O)(c1ccccc1)C1CCCCC1 (configuration not stated)	i	i	-7.6*	i	i	/	/	/	/	64%*	/	TRPC4 spec 2=62%*;TRPC4 spec=49%*;HEK293 MPD ctr 2-1=i;HEK293 MPD ctr-1=17%*
